Columns and labels:
[1] = Cmax in rhesus monkey at 33.3 mg/kg, iv administered as single dose; assay type: ADME, organism-based, Macaca mulatta; parameters: dose 33.3 mg/kg, route intravenous; details: in vivo
Procedure, shortened: (§1)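 Three rhesus monkeys, anesthetised with ketamine plus tiletamine/zolazepam, received a single 33.3 mg/kg bolus in sterile normal saline via the femoral vein. Serum was acetonitrile-extracted with 3TC as internal standard and assayed by reverse-phase HPLC-UV at 270 nm. Peak concentration and its time were taken as observed; noncompartmental analysis.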

[2] = Metabolic stability in human whole blood at 1000 dpm/pmol after 48 hrs at 37 degC; assay type: ADME, tissue-based; details: read-out: Stability
Procedure, shortened: (§2)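 3H-labeled nucleoside (10 μM, 1,000 dpm/pmol) incubated in human or monkey whole blood at 37°C for 0–48 h. Aliquots centrifuged, supernatant extracted with acetonitrile, dried, redissolved in water and run on ion-pairing reverse-phase C18 HPLC (ammonium acetate/tetrabutylammonium phosphate pH 7.0, methanol) to measure parent and deaminated product. Each time point in replicate.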

[3] = Terminal half life in rhesus monkey at 33.3 mg/kg, iv administered as single dose; assay type: ADME, organism-based, Macaca mulatta; parameters: dose 33.3 mg/kg, route intravenous; details: in vivo, read-out: beta t1/2 (converted)
Procedure, shortened: (§3)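 Three rhesus monkeys; single 33.3 mg/kg oral dose by gastric intubation in water, then after ≥4-week washout i.v. bolus via femoral vein in sterile normal saline; anesthetized (ketamine plus Telazol i.m.) for 4 h. Femoral venous blood at 0–24 h; serum by HPLC-UV 270 nm, 3TC internal standard. Noncompartmental analysis per animal and pooled; AUC by trapezoid extrapolated to infinity; F = AUCoral/AUCi.v.; MAT = MRToral − MRTi.v.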

HepG2 = experiment: Cytotoxicity against human HepG2 cells; assay type: cell-based
[4] = Metabolic stability in human whole blood at 1000 dpm/pmol after 10 hrs at 37 degC; assay type: ADME, tissue-based; details: read-out: Stability; procedure, shortened: as §2
[5] = Metabolic stability in human whole blood at 1000 dpm/pmol after 8 hrs at 37 degC; assay type: ADME, tissue-based; details: read-out: Stability; procedure, shortened: as §2
[6] = Metabolic stability in rhesus monkey whole blood at 1000 dpm/pmol after 4 hrs at 37 degC; assay type: ADME, tissue-based, Macaca mulatta; details: read-out: Stability; procedure, shortened: as §2
Rhesus monkey [7] = experiment: Apparent volume of distribution with respect to bioavailability in rhesus monkey at 33.3 mg/kg, iv administered as single dose; assay type: ADME, organism-based, Macaca mulatta; details: in vivo; procedure, shortened: as §3
[8] = Mean residence time in rhesus monkey at 33.3 mg/kg, po administered as single dose; assay type: ADME, organism-based, Macaca mulatta; parameters: dose 33.3 mg/kg, route oral; details: in vivo; procedure, shortened: as §3
[9] = Stability in rhesus monkey urine at 33.3 mg/kg assessed as unchanged drug dose administered as single dose during 8 hrs; assay type: ADME, organism-based, Macaca mulatta; parameters: dose 33.3 mg/kg; details: read-out: Stability
Procedure, shortened: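 Catheterized rhesus monkeys given single 33.3 mg/kg oral or i.v. dose; urine collected in intervals over 0–8 h, kept on ice then frozen at −70°C; diluted 20-fold (oral) or 50-fold (i.v.), 3TC internal standard added, parent and deaminated uridine metabolite quantified by HPLC-UV 270 nm; percent of dose recovered.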

Rhesus monkey [10] = experiment: Mean absorption time in rhesus monkey at 33.3 mg/kg, po administered as single dose; assay type: ADME, organism-based, Macaca mulatta; parameters: dose 33.3 mg/kg, route oral; details: in vivo; procedure, shortened: as §3
[11] = Tmax in rhesus monkey at 33.3 mg/kg, iv administered as single dose; assay type: ADME, organism-based, Macaca mulatta; parameters: dose 33.3 mg/kg, route intravenous; details: in vivo; procedure, shortened: as §1
[12] = Apparent oral clearance in rhesus monkey at 33.3 mg/kg, po administered as single dose; assay type: ADME, organism-based, Macaca mulatta; parameters: dose 33.3 mg/kg, route oral; details: in vivo; procedure, shortened: as §3
[13] = AUC in rhesus monkey at 33.3 mg/kg, iv administered as single dose; assay type: ADME, organism-based, Macaca mulatta; parameters: dose 33.3 mg/kg, route intravenous; details: plasma; procedure, shortened: as §3
[14] = Metabolic stability in human whole blood at 1000 dpm/pmol after 0.5 hrs at 37 degC; assay type: ADME, tissue-based; details: read-out: Stability; procedure, shortened: as §2
[15] = Metabolic stability in rhesus monkey whole blood at 1000 dpm/pmol after 1 hr at 37 degC; assay type: ADME, tissue-based, Macaca mulatta; details: read-out: Stability; procedure, shortened: as §2
[16] = Drug level in rhesus monkey cerebrospinal fluid at 33.3 mg/kg, po administered as single dose after 1 hr; assay type: ADME, organism-based, Macaca mulatta; parameters: dose 33.3 mg/kg, route oral; details: read-out: Drug uptake
Procedure, shortened: (§4)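 Same three anesthetized rhesus monkeys given single 33.3 mg/kg oral (water, gastric intubation) or i.v. (saline, femoral vein) dose. CSF taken 1 h post-dose by cisternal or lumbar tap; 3TC internal standard added, analyzed by reverse-phase HPLC with UV detection at 270 nm against standards in water (0.1–25 μg/ml).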

[17] = Metabolic stability in rhesus monkey whole blood at 1000 dpm/pmol after 24 hrs at 37 degC; assay type: ADME, tissue-based, Macaca mulatta; details: read-out: Stability; procedure, shortened: as §2
[18] = Metabolic stability in rhesus monkey whole blood at 1000 dpm/pmol after 0.25 hrs at 37 degC; assay type: ADME, tissue-based, Macaca mulatta; details: read-out: Stability; procedure, shortened: as §2
[19] = Oral bioavailability in rhesus monkey at 33.3 mg/kg, po administered as single dose; assay type: ADME, organism-based, Macaca mulatta; details: in vivo; procedure, shortened: as §3
[20] = Metabolic stability in human whole blood at 1000 dpm/pmol after 4 hrs at 37 degC; assay type: ADME, tissue-based; details: read-out: Stability; procedure, shortened: as §2
[21] = Drug level in rhesus monkey cerebrospinal fluid at 33.3 mg/kg, iv administered as single dose after 1 hr; assay type: ADME, organism-based, Macaca mulatta; parameters: dose 33.3 mg/kg, route intravenous; details: read-out: Drug uptake; procedure, shortened: as §4
[22] = Drug level in rhesus monkey cerebrospinal fluid assessed as 2'-deoxy-2'-fluoro-2'-C-methyluridine level at 33.3 mg/kg, iv administered as single dose after 1 hr; assay type: ADME, organism-based, Macaca mulatta; parameters: dose 33.3 mg/kg, route intravenous; details: in vivo, read-out: Drug uptake; procedure, shortened: as §4
[23] = Terminal half life in rhesus monkey at 33.3 mg/kg, po administered as single dose; assay type: ADME, organism-based, Macaca mulatta; parameters: dose 33.3 mg/kg, route oral; details: in vivo, read-out: beta t1/2 (converted); procedure, shortened: as §3
[24] = Volume of distribution at steady state in rhesus monkey at 33.3 mg/kg, iv administered as single dose; assay type: ADME, organism-based, Macaca mulatta; parameters: dose 33.3 mg/kg, route intravenous; details: in vivo, read-out: Vdss; procedure, shortened: as §3
[25] = AUC in rhesus monkey at 33.3 mg/kg, po administered as single dose; assay type: ADME, organism-based, Macaca mulatta; parameters: dose 33.3 mg/kg, route oral; details: plasma; procedure, shortened: as §3
[26] = Metabolic stability in rhesus monkey whole blood at 1000 dpm/pmol after 2 hrs at 37 degC; assay type: ADME, tissue-based, Macaca mulatta; details: read-out: Stability; procedure, shortened: as §2
[27] = Metabolic stability in rhesus monkey whole blood at 1000 dpm/pmol after 48 hrs at 37 degC; assay type: ADME, tissue-based, Macaca mulatta; details: read-out: Stability; procedure, shortened: as §2
[28] = Clearance in rhesus monkey at 33.3 mg/kg, iv administered as single dose; details: in vivo
[29] = Metabolic stability in rhesus monkey whole blood at 1000 dpm/pmol after 0.5 hrs at 37 degC; assay type: ADME, tissue-based, Macaca mulatta; details: read-out: Stability; procedure, shortened: as §2
[30] = Metabolic stability in rhesus monkey whole blood at 1000 dpm/pmol after 10 hrs at 37 degC; assay type: ADME, tissue-based, Macaca mulatta; details: read-out: Stability; procedure, shortened: as §2
[31] = Clearance in rhesus monkey at 33.3 mg/kg, po administered as single dose; assay type: ADME, organism-based, Macaca mulatta; parameters: dose 33.3 mg/kg, route oral; details: in vivo; procedure, shortened: as §3
[32] = Metabolic stability in human whole blood at 1000 dpm/pmol after 24 hrs at 37 degC; assay type: ADME, tissue-based; details: read-out: Stability; procedure, shortened: as §2
[33] = Apparent volume of distribution with respect to bioavailability in rhesus monkey at 33.3 mg/kg, po administered as single dose; assay type: ADME, organism-based, Macaca mulatta; details: in vivo, read-out: Vc/F; procedure, shortened: as §3
[34] = Metabolic stability in human whole blood at 1000 dpm/pmol after 1 hr at 37 degC; assay type: ADME, tissue-based; details: read-out: Stability; procedure, shortened: as §2
[35] = Metabolic stability in rhesus monkey whole blood at 1000 dpm/pmol after 8 hrs at 37 degC; assay type: ADME, tissue-based, Macaca mulatta; details: read-out: Stability; procedure, shortened: as §2
[36] = Mean residence time in rhesus monkey at 33.3 mg/kg, iv administered as single dose; assay type: ADME, organism-based, Macaca mulatta; parameters: dose 33.3 mg/kg, route intravenous; details: in vivo; procedure, shortened: as §3
[37] = Metabolic stability in human whole blood at 1000 dpm/pmol after 0.25 hrs at 37 degC; assay type: ADME, tissue-based; details: read-out: Stability; procedure, shortened: as §2
[38] = Metabolic stability in human whole blood at 1000 dpm/pmol after 2 hrs at 37 degC; assay type: ADME, tissue-based; details: read-out: Stability; procedure, shortened: as §2
Hepatitis C virus = experiment: Antiviral activity against HCV in human Huh7 cells by replicon based assay; assay type: functional, Hepacivirus hominis; details: Huh-7
[39] = Metabolic stability in rhesus monkey whole blood assessed as 2'-deoxy-2'-fluoro-2'-C-methyluridine level at 1000 dpm/pmol after 24 hrs at 37 degC; assay type: ADME, tissue-based, Macaca mulatta; procedure, shortened: as §2
[40] = Metabolic stability in human whole blood assessed as 2'-deoxy-2'-fluoro-2'-C-methyluridine level at 1000 dpm/pmol after 24 hrs at 37 degC; assay type: ADME, tissue-based; procedure, shortened: as §2

C[C@@]1(F)[C@H](O)[C@@H](CO)O[C@H]1n1ccc(N)nc1=O
Cmax [1]: 154000 nM
remaining at 48 h [2]: 83.7%
half-life [3]: 4.54 h
Activity (HepG2): > 100 µM
remaining at 10 h [4]: 99.1%
remaining at 8 h [5]: 100%
remaining at 4 h [6]: 100%
Vc/F (Rhesus monkey [7]): 4.8 L/kg
MRT [8]: 7.11 h
dose excreted at 8 h [9]: 6%
MAT (Rhesus monkey [10]): 4.61 h
Tmax [11]: 0.25 h
CL/F [12]: 48 mL/min/kg
AUC [13]: 235 µM·h
remaining at 0.5 h [14]: 100%
remaining at 1 h [15]: 100%
concentration at 1 h [16]: 280 nM
remaining at 24 h [17]: 93.1%
remaining at 0.25 h [18]: 100%
bioavailability [19]: 24%
remaining at 4 h [20]: 100%
concentration at 1 h [21]: 3670 nM
concentration [22]: 1380 nM
half-life [23]: 5.64 h
Vd [24]: 1.51 L/kg
AUC [25]: 44.1 µM·h
remaining at 2 h [26]: 100%
remaining at 48 h [27]: 80%
clearance [28]: 10 mL/min/kg
remaining at 0.5 h [29]: 100%
remaining at 10 h [30]: 97.2%
CL/F [31]: 48 mL/min/kg
remaining at 24 h [32]: 95.1%
Vd/F [33]: 21.9 L/kg
remaining at 1 h [34]: 100%
remaining at 8 h [35]: 100%
MRT [36]: 2.5 h
remaining at 0.25 h [37]: 100%
remaining at 2 h [38]: 100%
EC90 (Hepatitis C virus): 5.4 µM

C[C@@]1(F)[C@H](O)[C@@H](CO)O[C@H]1n1ccc(=O)[nH]c1=O
Stability [39]: 6.9%
Stability [40]: 4.9%
